Data reported in ChEMBL document CHEMBL3286259, “Synthesis and anticancer activity of some novel 5,6-fused hybrids of juglone based 1,4-naphthoquinones” (Eur J Med Chem, 2014).
Active and inactive are the calls of the source. The calls are words filed in the database; no cut-off is given here.

What was measured:
[1] = system: PC-3; test: Cytotoxicity against human PC3 cells assessed as inhibition of cell viability after 48 hrs by MTT assay; assay type: functional, cell-based; details: PC-3, 48 h
In short: (§1)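 Cells were counted by trypan blue exclusion, seeded at 1x10^4 cells per well, and exposed to a series of compound concentrations for 48 h at 37 °C in DMEM with 10% FBS. The medium was replaced with serum-free medium plus MTT (5 mg/ml reagent) for 4 h at 37 °C. Formazan was dissolved in DMSO for 10 min and A570 was read. IC50 came from a plot of % viability versus control against concentration.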

[2] = Cytotoxicity against human ME180 cells assessed as inhibition of cell viability after 48 hrs by MTT assay; assay type: functional, cell-based; details: ME-180, 48 h; in short: as §1
[3] = system: HT-29; test: Cytotoxicity against human HT-29 cells assessed as inhibition of cell viability after 48 hrs by MTT assay; assay type: functional, cell-based; details: HT-29, 48 h; in short: as §1
[4] = system: MDA-MB-453; test: Cytotoxicity against human MDA-MB-453 cells assessed as inhibition of cell viability after 48 hrs by MTT assay; assay type: functional, cell-based; details: MDA-MB-453, 48 h; in short: as §1
[5] = system: MCF7; test: Cytotoxicity against human MCF7 cells assessed as inhibition of cell viability after 48 hrs by MTT assay; assay type: functional, cell-based; details: MCF7, 48 h; in short: as §1
[6] = system: HeLa; test: Cytotoxicity against human HeLa cells assessed as inhibition of cell viability after 48 hrs by MTT assay; assay type: functional, cell-based; in short: as §1
[7] = system: MDA-MB-231; test: Cytotoxicity against human MDA-MB-231 cells assessed as inhibition of cell viability after 48 hrs by MTT assay; assay type: functional, cell-based; details: MDA-MB-231, 48 h; in short: as §1
[8] = Retardation factor of the compound using hexane/ethyl acetate at ratio of 19:1 as solvent system; assay type: physicochemical
[9] = Retardation factor of the compound using hexane/ethyl acetate at ratio of 3:1 as solvent system; assay type: physicochemical
[10] = system: MCF7; test: Ratio of etoposide IC50 to compound IC50 for human MCF7 cells; assay type: functional
[11] = system: PC-3; test: Cell cycle arrest in human PC3 cells assessed as accumulation at G0/G1 phase at 6 uM after 48 hrs by flow cytometry (reference value: 55%); assay type: functional
In short: (§2)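 Cells were plated at […] per well in six-well plates and treated for 48 h. They were harvested by trypsinization, washed twice in PBS, and fixed in 70% ice-cold ethanol at −20 °C for 3 h. Cells were then incubated with propidium iodide cell-cycle reagent at 37 °C for 30 min, and DNA content was measured by flow cytometry. PC-3 assays were run in duplicate.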

[12] = system: PC-3; test: Cell cycle arrest in human PC3 cells assessed as accumulation at G2/M phase at 3 uM after 48 hrs by flow cytometry (reference value: 20.9%); assay type: functional; in short: as §2
[13] = system: PC-3; test: Cell cycle arrest in human PC3 cells assessed as accumulation at G2/M phase at 6 uM after 48 hrs by flow cytometry (reference value: 20.9%); assay type: functional; in short: as §2
[14] = system: PC-3; test: Induction of morphological changes in human PC3 cells assessed as late apoptosis/necrosis at 6 uM after 48 hrs by acridine orange/ethidium bromide staining based fluorescence microscopy; assay type: functional, cell-based
In short: (§3)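 Cells were seeded at 1×10^6 per well in 6-well plates and treated for 48 h. After a PBS wash they were stained with a 1:1 acridine orange/ethidium bromide mix for 5 min in the dark, washed again, and imaged by inverted fluorescence microscopy at 200X. Two thousand cells were counted and scored as viable, early apoptotic, late apoptotic or necrotic, expressed as %.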

[15] = system: PC-3; test: Ratio of etoposide IC50 to compound IC50 for human PC3 cells; assay type: functional
[16] = Retardation factor of the compound using hexane/ethyl acetate at ratio of 1.8:1 as solvent system; assay type: physicochemical
[17] = system: PC-3; test: Cell cycle arrest in human PC3 cells assessed as accumulation at G0/G1 phase at 3 uM after 48 hrs by flow cytometry (reference value: 55%); assay type: functional; in short: as §2
[18] = system: PC-3; test: Cell cycle arrest in human PC3 cells assessed as increase in accumulation at G2/M phase at 3 to 6 uM after 48 hrs by flow cytometry relative to control; assay type: functional; in short: as §2
[19] = system: PC-3; test: Induction of morphological changes in human PC3 cells assessed as early apoptosis by measuring condensed chromatin, cell membrane blebbing, destructive fragmentation of nuclei at 3 uM after 48 hrs by acridine orange/ethidium bromide staining based fluorescence microscopy; assay type: functional; in short: as §3
[20] = system: PC-3; test: Cell cycle arrest in human PC3 cells assessed as accumulation at S phase at 3 uM after 48 hrs by flow cytometry (reference value: 15.8%); assay type: functional; in short: as §2
[21] = system: PC-3; test: Cell cycle arrest in human PC3 cells assessed as accumulation at S phase at 6 uM after 48 hrs by flow cytometry (reference value: 15.8%); assay type: functional; in short: as §2
[22] = system: MDA-MB-453; test: Cell cycle arrest in human MDA-MB-453 cells assessed as increase in accumulation at S phase after 48 hrs by flow cytometry; assay type: functional, cell-based; in short: as §2
[23] = system: MDA-MB-231; test: Ratio of etoposide IC50 to compound IC50 for human MDA-MB-231 cells; assay type: functional
[24] = system: MDA-MB-453; test: Induction of morphological changes in human MDA-MB-453 cells assessed as early apoptosis by measuring condensed chromatin, cell membrane blebbing, destructive fragmentation of nuclei at 5 uM after 48 hrs by acridine orange/ethidium bromide staining based fluorescence microscopy; assay type: functional; in short: as §3
[25] = system: MDA-MB-453; test: Cell cycle arrest in human MDA-MB-453 cells assessed as increase in accumulation at G2/M phase after 48 hrs by flow cytometry; assay type: functional, cell-based; in short: as §2
[26] = system: MDA-MB-453; test: Cell cycle arrest in human MDA-MB-453 cells assessed as accumulation at G0/G1 phase at 10 uM after 48 hrs by flow cytometry (reference value: 62.6%); assay type: functional; in short: as §2
[27] = system: MDA-MB-453; test: Cell cycle arrest in human MDA-MB-453 cells assessed as accumulation at G0/G1 phase at 5 uM after 48 hrs by flow cytometry (reference value: 62.6%); assay type: functional; in short: as §2
[28] = system: MDA-MB-453; test: Cell cycle arrest in human MDA-MB-453 cells assessed as accumulation at S phase at 5 uM after 48 hrs by flow cytometry (reference value: 5.9%); assay type: functional; in short: as §2
[29] = system: MDA-MB-453; test: Cell cycle arrest in human MDA-MB-453 cells assessed as accumulation at G2/M phase at 10 uM after 48 hrs by flow cytometry (reference value: 23.5%); assay type: functional; in short: as §2
[30] = system: MDA-MB-453; test: Induction of morphological changes in human MDA-MB-453 cells assessed as late apoptosis/necrosis at 10 uM after 48 hrs by acridine orange/ethidium bromide staining based fluorescence microscopy; assay type: functional, cell-based; in short: as §3
[31] = system: MDA-MB-453; test: Cell cycle arrest in human MDA-MB-453 cells assessed as accumulation at S phase at 10 uM after 48 hrs by flow cytometry (reference value: 5.9%); assay type: functional; in short: as §2
[32] = system: MDA-MB-453; test: Cell cycle arrest in human MDA-MB-453 cells assessed as accumulation at G2/M phase at 5 uM after 48 hrs by flow cytometry (reference value: 23.5%); assay type: functional; in short: as §2
[33] = system: MDA-MB-453; test: Ratio of etoposide IC50 to compound IC50 for human MDA-MB-453 cells; assay type: functional

Row | Structure (SMILES) | IC50 [1] [µM] | IC50 [2] [µM] | IC50 [3] [µM] | IC50 [4] [µM] | IC50 [5] [µM] | IC50 [6] [µM] | IC50 [7] [µM] | other results
1 | C=CCOc1cccc2c1C(=O)C=CC2=O | 22.3 | > 100 | 32.3 | 37.8 | 24 | > 100 | > 100 | 
2 | C=CCc1ccc2c(c1O)C(=O)C=CC2=O | 92.9 | 82.9 | > 100 | 53.7 | 58.2 | > 100 | > 100 | Rf [8]: 0.39
3 | COc1cccc2c1C(=O)c1c(O)c3c(c(O)c1C2=O)C[C@@](O)(C(=O)CO)C[C@@H]3O[C@H]1C[C@H](N)[C@H](O)[C@H](C)O1 [DOXORUBICIN] |  | 0.39 |  |  |  |  |  | 
4 | CC1=CC(=O)c2c(ccc3cc(C)oc23)C1=O | 31.1 | 44.1 | 60.1 | 32.6 | 28.8 | 55.2 | 44 | Rf [9]: 0.43
5 | COc1cc([C@@H]2c3cc4c(cc3[C@@H](O[C@@H]3O[C@@H]5CO[C@@H](C)O[C@H]5[C@H](O)[C@H]3O)[C@H]3COC(=O)[C@H]23)OCO4)cc(OC)c1O [ETOPOSIDE] |  | 8.9 |  | 12.5 |  | 4.71 |  | 
6 | C=CCc1ccc2c(c1O)C(=O)C=C(C)C2=O | 16.8 | 60.8 | 63 | 39 | 11.6 | 60.8 | 62.9 | Rf [8]: 0.35; Ratio [10]: 2
7 | O=C1C=CC(=O)c2c1ccc1c2OCC=C1 | 5.7 | 45.5 | 27.8 | 37.2 | 23.2 | 59.6 | 45.6 | Activity [11]: 46.7%; Activity [12]: 30.8%; Activity [13]: 32%; Activity [14]: Active; Ratio IC50 [15]: 2.5; Rf [16]: 0.38; Activity [17]: 45.3%; fold change (FC) [18]: 1.6; Activity [19]: Active; Activity [20]: 15.4%; Activity [21]: 12.3%
8 | CC1=CC(=O)c2c(ccc3c2OC(CI)C3)C1=O (stereo unspecified) | 26.8 | 31.2 | 48.4 | 21.6 | 33.8 | 16.2 | 33.2 | Rf [16]: 0.38
9 | CC1=CC(=O)c2c(O)cccc2C1=O [PLUMBAGIN] | 17.2 | 43.4 | 26.2 | 34.6 | 12.2 | 59 | 51.1 | 
10 | C=CCOc1cccc2c1C(=O)C=C(C)C2=O | 34.2 | 46.7 | 33.7 | 29.3 | 14.7 | 78 | 36.1 | Rf [9]: 0.45
11 | O=C1C=CC(=O)c2c1ccc1c2OC(CI)C1 (stereo unspecified) | 12.7 | 9.4 | 31.3 | 20.8 | 13.4 | 27.4 | 29.2 | Rf [16]: 0.48
12 | Cc1cc2ccc3c(c2o1)C(=O)C=CC3=O | 18.2 | 15 | 57.9 | 25.2 | 24.3 | 51.2 | 38.9 | Rf [9]: 0.42
13 | CC1=CC(=O)c2c(ccc3c2OCC=C3)C1=O | 24.5 | 25.9 | 34.6 | 10.9 | 11.7 | > 100 | 18.3 | Activity [22]: Dose-dependent effect; Ratio IC50 [23]: 1.3; Activity [24]: Active; Activity [25]: Dose-dependent effect; Activity [26]: 10.5%; Activity [27]: 45%; Rf [16]: 0.39; Activity [28]: 12.6%; Activity [29]: 55.9%; Activity [30]: Active; Activity [31]: 21.5%; Activity [32]: 31.3%; Ratio IC50 [10]: 2; Ratio IC50 [33]: 1.1
14 | O=C1C=CC(=O)c2c(O)cccc21 [JUGLONE] | 88.7 | 65.4 | > 100 | 27.5 | 16.5 | 93.7 | 75.8 | 
